Bioassay records from PubChem.
NS3 helicase inh – blocks Hepatitis C virus NS3 helicase unwinding; 0.56% of 290,000 active; NS3 helicase DNA unwinding, Cy5 molecular beacon fluorescence; inhibition, % at 10.9 µM;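 active means inhibition above the mean of all tested compounds plus 3 SD, set per campaign, cut at about 35% in these data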;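 further: 0% = DMSO wells and 100% = thioflavine S control wells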
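Measured by: Cy5 fluorescence, 0 and 60 min reads / Assay system: NS3 helicase fragment of HCV / Control set: low DMSO, high thioflavine S at 110 µM / Times: 1 h reaction at 25 °C, ATP-initiated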
ZTA counter – counter-screen for EBNA-1 inhibitors: inhibitors of Epstein-Barr virus ZTA; ZTA-DNA binding, fluorescence polarization; inhibition, % at 11 µM; 0.15% of 320,000 active; AID 2234; in the data active means inhibition above about 33%
Target sequence (P03206 whole entry, looked up): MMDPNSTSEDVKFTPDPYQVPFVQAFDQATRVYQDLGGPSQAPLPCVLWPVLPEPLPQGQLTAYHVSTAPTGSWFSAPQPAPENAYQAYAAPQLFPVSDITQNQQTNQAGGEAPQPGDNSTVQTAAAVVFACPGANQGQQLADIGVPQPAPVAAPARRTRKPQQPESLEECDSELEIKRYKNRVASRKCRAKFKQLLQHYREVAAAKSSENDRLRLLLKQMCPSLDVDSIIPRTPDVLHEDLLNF
EBNA-1 inh – blocks EBNA-1 binding to DNA; inhibition, % at 14.8 µM; AID 1950; EBNA-1 DNA binding, fluorescence polarization; 0.34% of 300,000 active; in the data active means inhibition above about 28%
ALR inh – inhibitors of human sulfhydryl oxidase ALR. purified ALR, DTT oxidation, H2O2 HRP-luminol luminescence. inhibition, % (test concentration not listed). 3.8% of 290,000 active;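 active means mean replicate inhibition above about 79%, with every replicate also reaching it, limit read from the data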
Target sequence (P55789 whole entry, looked up): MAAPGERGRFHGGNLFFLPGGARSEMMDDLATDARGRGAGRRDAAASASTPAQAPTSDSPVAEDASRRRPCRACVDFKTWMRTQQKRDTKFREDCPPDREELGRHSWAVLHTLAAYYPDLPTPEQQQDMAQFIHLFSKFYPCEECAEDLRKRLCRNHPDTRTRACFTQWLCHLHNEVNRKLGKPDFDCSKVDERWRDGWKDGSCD
PfM18AAP inh – blocks P. falciparum M18 aspartyl aminopeptidase. recombinant PfM18AAP, H-Glu-NHMec fluorogenic cleavage. inhibition, % at 7.35 µM. 1.2% of 290,000 active. AID 1822;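 active means inhibition above the campaign mean inhibition over all tested compounds plus 3 SD, cut at about 28% in these data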;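 further: 0% = plate median of test compound wells and 100% = 2 mM ZnCl2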
HCV core dimer – HCV core protein dimerization inhibition; inhibition, % at 5 µM; 0.33% of 300,000 active; AID 1899; TR-FRET GST/Flag-core106 dimerization, 1536-well;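 active means inhibition above the mean of all tested compounds plus 3 SD, set per screening campaign, cut at about 45% in these data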
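test system = GST/Flag-tagged HCV core106 proteins | probe or stimulus = Eu donor and XL665 acceptor anti-tag antibodies | times = compound-protein-antibody incubation 4 h at 22.5 °C | signal = TR-FRET, excitation 340 nm, emission 617 and 671 nm | measure = percent inhibition of core106 dimerization signal | controls = wells lacking GST-core106 and wells with excess unlabelled core106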
The depositor's hits bear a star; · = not tested or not shown; ! = a repeat was not active. Sampled rows, rich in hits. Any-hit rate of the full collection: about 5.2%.

SMILES	NS3 helicase inh	ZTA counter	EBNA-1 inh	ALR inh	PfM18AAP inh	HCV core dimer
Cc1cccc(-n2c(SCC(=O)NCC3CCCO3)nc3ccccc3c2=O)c1C (stereo not given)	·	-12.0	·	·	·	·
O=C(CNS(=O)(=O)c1ccc(Br)s1)NCCc1ccc(Cl)cc1	5.2	9.2	-7.2	0.0	10.3	0.3
O=C(NCCNC(=O)c1ccc([N+](=O)[O-])cc1)c1ccncc1	-2.4	25.1	13.7	-10.0	2.8	-0.2
O=C(Nc1nc2ccc(F)cc2s1)C1CCN(S(=O)(=O)c2cc([N+](=O)[O-])ccc2Cl)CC1	4.4	-6.9	-0.9	-35.3	-6.3	46.5*
Oc1ccccc1CNc1nc2ccccc2n1CCN1CCCCC1	-6.8	-14.2	-7.6	95.6*	2.3	-2.9
CCC(=O)Nc1ccc(S(=O)(=O)Nc2cc(C)on2)cc1	0.1	-7.3	5.9	12.7	3.2	-2.7
CC1CCN(CCCNC(=O)COc2cc(=O)n(C)c3ccccc23)CC1	8.5	6.0	7.9	-9.5	-8.5	-5.4
NC(=S)NN=C1c2ccccc2-c2ccccc21	7.3	3.0	11.6	-5.2	12.7	-11.1
COc1cccc(N2CCN(C(=O)NC3CCCCC3)CC2)c1	1.2	-11.1	-10.9	76.9*	2.3	2.9
CCN1CCN(c2cc(C)c3cc(NC(=O)CCC(=O)N4CCN(c5ccccc5)CC4)ccc3n2)CC1	-23.9	10.1	7.5	91.4*	-4.1	2.0
Cc1cc(C(=O)CSc2nc(N)cc(=O)[nH]2)ccc1F	-3.8	3.2	-5.3	90.4*	4.1	-1.5
O=C(Nc1ccc(N2CCOCC2)cc1)c1ccncc1	10.6	2.6	1.7	-5.5	6.5	-0.7
CCOc1ccc(NCc2cccn2-c2nnc(N3CCC(C(=O)NCCCN4CCCCC4CC)CC3)s2)cc1 (stereo not given)	-82.7	-14.6	-4.3	99.2*	-0.7	-14.4
c1ccc(Cc2nnc3sc(C4COc5ccccc5O4)nn23)cc1 (stereo not given)	3.1	12.8	10.0	-0.7	4.3	10.5
CC1=NN(c2ccccc2)C(=O)C1c1ccccc1 (stereo not given)	1.6	5.5	3.9	93.6*	-1.1	-32.8
COC(=O)C1(Cc2cc(-c3ccc([N+](=O)[O-])cc3)no2)CCN(C(=O)OC(C)(C)C)CC1	·	0.1	0.0	-1.2	·	10.4
Cc1ccc(CNC(=O)CCNC(=O)N2CCn3c2nc2ccccc23)cc1	-11.9	7.7	-6.9	93.9*	-0.6	-5.6
COc1cc(OC)cc(-c2c(-c3cccs3)c3cc(-c4ccn[nH]4)ccc3n2C)c1	·	3.9	·	3.1	·	·
CCOC(=O)c1c(C)oc2c1c1c(c3ccccc32)OCN(CCCC(=O)O)C1	-13.4	19.8	3.5	91.1*	3.2	0.8
Cc1ccc(-n2c(C)cc(/C=N/NC(=O)Cn3c4ccccc4c(=O)c4ccccc43)c2C)cc1	26.6	11.6	9.2	-6.1	-1.9	67.8*
CS(=O)(=O)N1CCc2cc(C(=O)Nc3ccc(O)cc3)ccc21	4.3	-6.2	13.8	99.1*	12.1	-2.0
CC(C)c1ccc(NC2CCCN(C(=O)CN3CCOC3=O)C2)cc1 (stereo not given)	3.9	-12.1	-0.5	71.9	3.3	-0.6
O=C(OCCCOC(=O)c1ccccc1O)c1ccccc1O	-5.4	11.1	14.4	-1.7	-0.7	-0.2
CCN(CC)c1ccc(NC(=O)COC(=O)C23CCC(=O)N2c2ccccc2S3)cc1 (stereo not given)	-1.3	-1.9	-3.5	96.8*	-2.0	-1.1
NNC(=O)c1ccc(O)cc1O	4.7	-9.8	-1.5	98.9*	25.5	4.1
SMILES	NS3 helicase inh	ZTA counter	EBNA-1 inh	ALR inh	PfM18AAP inh	HCV core dimer
Cc1ccc(NC(=O)C2CC2c2ccccc2)c([N+](=O)[O-])c1 (stereo not given)	-4.2	-7.4	-1.3	·	-3.9	15.1
CCC(=O)Nc1cccc(-c2cc3ccccc3oc2=O)c1	-17.4	-1.2	8.7	-4.5	-13.9	-2.0
COCCN(C(=O)COC(=O)c1cc2c(s1)CCC2)c1c(N)n(Cc2ccccc2)c(=O)[nH]c1=O	·	12.5	17.6	1.5	·	68.6*
CCN(CC)S(=O)(=O)c1ccc(C(=O)Nc2nnc(CSC)o2)cc1	-15.0	6.5	20.1	91.0*	3.9	0.6
Cc1ccc(C)c(-n2c(-c3csc(C)c3C)n[nH]c2=S)c1	5.2	-16.5	-0.2	89.4*	-11.1	-3.6
COc1cccc(CN2CCC(n3nccc3NC(=O)CCOc3ccccc3)CC2)c1O	-24.5	-10.5	-13.4	93.7*	8.8	-0.4
Nc1sccc1C(=O)c1ccccc1	13.5	-3.0	-13.6	97.5*	6.9	0.9
CCOC(=O)Nc1ccc(Cc2ccncc2)cc1	-9.5	10.5	-7.4	9.2	-7.4	4.2
CCN(CCNC(=O)Cn1c(=O)sc2ccccc21)c1ccccc1	·	6.7	6.8	98.2*	·	-2.6
CCN(CC)c1ccc(NS(=O)(=O)c2ccc3c(c2)oc(=O)n3C)c(C)c1	8.0	-12.9	-5.7	98.7*	29.3*	-15.8
CCOc1ccc(NC(=O)NNC(=O)c2ccc3ccccc3c2O)cc1	14.3	-3.0	4.2	-2.4	24.1	2.0
Nn1c(SCC(=O)Nc2ccc(N3CCOCC3)cc2)nnc1-c1ccccc1F	·	12.0	·	98.5*	·	·
CC(=O)Nc1nonc1NC(C)=O	-4.0	3.6	-14.9	·	3.7	-3.7
COc1ccc(-c2cn(CCC(=O)O)c(C)n2)cc1	·	-11.6	6.3	·	·	6.5
CC(=O)c1cccc(NC(=O)CNC(=O)c2sc3ccccc3c2Cl)c1	·	10.8	1.0	-8.9	·	13.7
O=C(COC(=O)C1CCC1)NCCc1ccc(Cl)cc1Cl	-0.4	-2.0	-4.2	2.1	-3.2	-6.8
COc1ccc2ccccc2c1-c1sc(Nc2ccccc2)n[n+]1-c1ccc(F)cc1	-100.5	-1.8	-0.3	-0.6	-5.9	-2.4
O=C(c1ccccc1)N1CCC(=O)N1c1ccccc1	-1.0	-9.6	-3.3	-6.3	-8.8	4.3
Cc1ccc(/C=C/C(=O)Nc2sc3c(c2C#N)CCCC3)o1	16.9	-18.5	5.9	93.3*	4.6	37.3
COc1ccc2nc3cc(Cl)ccc3c(Nc3cc(CN4CCCC4)c(O)c(CN4CCCC4)c3)c2n1	-44.1	-18.6	2.4	98.7*	28.3*	-41.8
CC(=O)c1ccc(NC(=O)/C(=C\c2cccs2)NC(=O)c2ccco2)cc1	4.4	-3.7	-0.3	1.1	1.1	-8.7
